Measured values from ChEMBL document CHEMBL1140077, “Lipid-lowering (hetero)aromatic tetrahydro-1,4-oxazine derivatives with antioxidant and squalene synthase inhibitory activity” (J Med Chem, 2008).

Experiments:
Rattus norvegicus [1] = test: Decrease in triglyceride level in Fischer 344 rat plasma at 56 umol/kg, ip after 24 hrs; type: functional; parameters: scale not given: the % may be the effect or the level left
Summary of the method: (§1)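 Male Fischer-344 rats (180-220 g) made hyperlipidemic with Triton WR 1339 (200 mg/kg ip, aqueous); 1 h later compound (56 µmol/kg) in saline or saline alone given ip. Aortic blood taken at 24 h; plasma total cholesterol, LDL-C and triglycerides measured with kits in duplicate; mean of 8-10 rats per compound.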

Rattus norvegicus [2] = test: Decrease in total cholesterol level in Fischer 344 rat plasma at 56 umol/kg, ip after 24 hrs; type: functional; parameters: scale not given: the % may be the effect or the level left; summary of the method: as §1
Squalene synthase = target: T1, Squalene synthase (Rattus norvegicus, UniProt Q02769); test: Inhibition of squalene synthase in rat liver microsome measured by conversion of [3H]FPP to squalene; type: microsomes
T1 sequence (Q02769 whole entry): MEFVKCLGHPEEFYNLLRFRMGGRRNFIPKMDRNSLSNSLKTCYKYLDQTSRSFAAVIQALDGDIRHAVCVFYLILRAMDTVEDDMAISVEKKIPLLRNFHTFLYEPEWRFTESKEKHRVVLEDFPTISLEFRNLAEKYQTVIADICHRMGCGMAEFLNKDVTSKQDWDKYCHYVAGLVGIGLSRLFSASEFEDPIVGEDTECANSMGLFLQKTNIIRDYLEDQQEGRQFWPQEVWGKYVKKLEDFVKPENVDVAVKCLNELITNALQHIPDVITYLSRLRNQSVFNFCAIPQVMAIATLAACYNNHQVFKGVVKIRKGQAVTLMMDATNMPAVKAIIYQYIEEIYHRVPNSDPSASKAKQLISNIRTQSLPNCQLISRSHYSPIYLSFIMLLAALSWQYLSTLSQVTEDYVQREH
Summary of the method: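 Rat liver microsomes (18 µg protein/mL) in 50 mM phosphate pH 7.4 with 10 mM MgCl2, 0.5 mM NADPH, compound in ethanol; preincubated 10 min 37 °C, started with [3H]FPP (0.5 µM), 10 min 37 °C. Stopped with ethanolic KOH, 65 °C 30 min, petroleum ether extract counted by scintillation; triplicates, IC50 from mean.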

Rattus norvegicus [3] = test: Decrease in LDL-cholesterol level in Fischer 344 rat plasma at 56 umol/kg, ip after 24 hrs; type: functional; parameters: scale not given: the % may be the effect or the level left; summary of the method: as §1
Liver microsomes = test: Inhibition of lipid peroxidation in heat-inactivated rat liver microsomes after 45 mins; type: functional, Microsome
Summary of the method: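 Heat-inactivated liver microsomes from untreated rats (2.5 mg protein/mL) with 0.2 mM ascorbate in Tris-HCl/KCl (50/150 mM, pH 7.4), compound 10 µM-1 mM in DMSO; started with FeSO4 (10 µM), 37 °C 45 min. TBAR read at 535 vs 600 nm; duplicates; IC50 as mean concentration giving 50% inhibition of peroxidation.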

CN1CC(O)(c2ccc(-c3ccc(Cl)cc3)cc2)OC2CCCCC21 (stereo not given)
Activity (Rattus norvegicus [1]): 41%
Activity (Rattus norvegicus [2]): 11%
IC50 (Squalene synthase): 9 µM
Activity (Rattus norvegicus [3]): 29%
IC50 (Liver microsomes): 180 µM

OC1(c2ccc(-c3ccccc3F)cc2)CN2CCCCC2CO1 (stereo not given)
Activity (Rattus norvegicus [1]): 15%
Activity (Rattus norvegicus [2]): 5%
IC50 (Squalene synthase): 10 µM
Activity (Rattus norvegicus [3]): 11%
IC50 (Liver microsomes): 390 µM

OC1(c2ccc(-c3ccc(Br)cc3)cc2)CN2CCCCC2CO1 (stereo not given)
Activity (Rattus norvegicus [1]): 17%
Activity (Rattus norvegicus [2]): 17%
IC50 (Squalene synthase): 3 µM
Activity (Rattus norvegicus [3]): 6%
IC50 (Liver microsomes): 139 µM

CN1CCOC(O)(c2ccc(-c3ccccc3F)cc2)C1 (stereo not given)
Activity (Rattus norvegicus [1]): 64%
Activity (Rattus norvegicus [2]): 67%
IC50 (Squalene synthase): 40 µM
Activity (Rattus norvegicus [3]): 82%
IC50 (Liver microsomes): 182 µM

OC1(c2ccc(-c3nc4ccccc4s3)cc2)CN2CCCCC2CO1 (stereo not given)
Activity (Rattus norvegicus [1]): 46%
Activity (Rattus norvegicus [2]): 55%
IC50 (Squalene synthase): 5 µM
Activity (Rattus norvegicus [3]): 41%
IC50 (Liver microsomes): 187 µM

CN1CCOC(O)(c2ccc(-c3ccc(Br)cc3)cc2)C1 (stereo not given)
Activity (Rattus norvegicus [1]): 51%
Activity (Rattus norvegicus [2]): 47%
IC50 (Squalene synthase): 6 µM
Activity (Rattus norvegicus [3]): 36%
IC50 (Liver microsomes): 220 µM

OC1(c2ccc(-c3ccc(Cl)cc3)cc2)CN2CCCCC2CO1 (stereo not given)
Activity (Rattus norvegicus [1]): 52%
Activity (Rattus norvegicus [2]): 44%
IC50 (Squalene synthase): 15 µM
Activity (Rattus norvegicus [3]): 35%
IC50 (Liver microsomes): 178 µM

CN1CC(O)(c2ccc(-c3ccc(Br)cc3)cc2)OC2CCCCC21 (stereo not given)
Activity (Rattus norvegicus [1]): 7%
Activity (Rattus norvegicus [2]): 23%
IC50 (Squalene synthase): 4 µM
Activity (Rattus norvegicus [3]): 53%
IC50 (Liver microsomes): 200 µM

CN1CC(O)(c2ccc(-c3cccs3)cc2)OC2CCCCC21 (stereo not given)
Activity (Rattus norvegicus [1]): 47%
Activity (Rattus norvegicus [2]): 45%
IC50 (Squalene synthase): 10 µM
Activity (Rattus norvegicus [3]): 46%
IC50 (Liver microsomes): 20 µM

CN1CC(O)(c2ccc(-c3ccc(Br)s3)cc2)OC2CCCCC21 (stereo not given)
Activity (Rattus norvegicus [1]): 26%
Activity (Rattus norvegicus [2]): 35%
IC50 (Squalene synthase): 1 µM
Activity (Rattus norvegicus [3]): 45%
IC50 (Liver microsomes): 160 µM

CN1CC(O)(c2ccc(-c3nc4ccccc4s3)cc2)OC2CCCCC21 (stereo not given)
Activity (Rattus norvegicus [1]): 0%
Activity (Rattus norvegicus [2]): 0%
IC50 (Squalene synthase): 6 µM
Activity (Rattus norvegicus [3]): 24%
IC50 (Liver microsomes): 202 µM

OC1(c2ccc(-c3ccc(Br)s3)cc2)CN2CCCCC2CO1 (stereo not given)
Activity (Rattus norvegicus [1]): 37%
Activity (Rattus norvegicus [2]): 36%
IC50 (Squalene synthase): 7 µM
Activity (Rattus norvegicus [3]): 35%
IC50 (Liver microsomes): 164 µM

CN1CCOC(O)(c2ccc(-c3nc4ccccc4s3)cc2)C1 (stereo not given)
Activity (Rattus norvegicus [1]): 44%
Activity (Rattus norvegicus [2]): 46%
IC50 (Squalene synthase): 2 µM
Activity (Rattus norvegicus [3]): 53%
IC50 (Liver microsomes): 113 µM

CN1CCOC(O)(c2ccc(-c3ccc(Cl)cc3)cc2)C1 (stereo not given)
Activity (Rattus norvegicus [1]): 70%
Activity (Rattus norvegicus [2]): 63%
IC50 (Squalene synthase): 9 µM
Activity (Rattus norvegicus [3]): 57%
IC50 (Liver microsomes): 111 µM

OC1(c2ccc(-c3cccs3)cc2)CN2CCCCC2CO1 (stereo not given)
Activity (Rattus norvegicus [1]): 29%
Activity (Rattus norvegicus [2]): 43%
IC50 (Squalene synthase): 7 µM
Activity (Rattus norvegicus [3]): 46%
IC50 (Liver microsomes): 174 µM

CN1CCOC(O)(c2ccc(-c3cccs3)cc2)C1 (stereo not given)
Activity (Rattus norvegicus [1]): 38%
Activity (Rattus norvegicus [2]): 48%
IC50 (Squalene synthase): 5 µM
Activity (Rattus norvegicus [3]): 61%
IC50 (Liver microsomes): 87 µM

OC1(c2ccc(-c3ccc(F)cc3)cc2)CN2CCCCC2CO1 (stereo not given)
Activity (Rattus norvegicus [1]): 95%
Activity (Rattus norvegicus [2]): 27%
IC50 (Squalene synthase): 10 µM
Activity (Rattus norvegicus [3]): 11%
IC50 (Liver microsomes): 162 µM

CN1CCOC(O)(c2ccc(-c3ccc(F)cc3)cc2)C1 (stereo not given)
Activity (Rattus norvegicus [1]): 18%
Activity (Rattus norvegicus [2]): 23%
IC50 (Squalene synthase): 23 µM
Activity (Rattus norvegicus [3]): 36%
IC50 (Liver microsomes): 330 µM

CN1CC(O)(c2ccc(-c3ccccc3)cc2)OC2CCCCC21 (stereo not given)
Activity (Rattus norvegicus [1]): 49%
Activity (Rattus norvegicus [2]): 54%
IC50 (Squalene synthase): 36 µM
Activity (Rattus norvegicus [3]): 51%
IC50 (Liver microsomes): 450 µM

CN1CC(O)(c2ccc(-c3ccccc3F)cc2)OC2CCCCC21 (stereo not given)
Activity (Rattus norvegicus [1]): 25%
Activity (Rattus norvegicus [2]): 18%
IC50 (Squalene synthase): 42 µM
Activity (Rattus norvegicus [3]): 47%
IC50 (Liver microsomes): 490 µM

CN1CCOC(O)(c2ccc(-c3ccc(Br)s3)cc2)C1 (stereo not given)
Activity (Rattus norvegicus [1]): 35%
Activity (Rattus norvegicus [2]): 43%
IC50 (Squalene synthase): 13 µM
Activity (Rattus norvegicus [3]): 26%
IC50 (Liver microsomes): 51 µM

CN1CC(O)(c2ccc(-c3ccc(F)cc3)cc2)OC2CCCCC21 (stereo not given)
Activity (Rattus norvegicus [1]): 94%
Activity (Rattus norvegicus [2]): 41%
IC50 (Squalene synthase): 28 µM
Activity (Rattus norvegicus [3]): 33%
IC50 (Liver microsomes): 420 µM
